Screening data: PubChem, several laboratories
Rows were chosen to be rich in hits. Some 2.3% of all compounds tested hit in one or more screens of this group.
ZTA counter = blocks Epstein-Barr virus ZTA, an EBNA-1 counter-screen | P03206 | ZTA-DNA binding, fluorescence polarization | inhibition, % at 11 µM | actives 0.15% (n = 320,000) | AID 2234; in the data active means inhibition above about 33%
Target sequence (P03206 whole entry, looked up): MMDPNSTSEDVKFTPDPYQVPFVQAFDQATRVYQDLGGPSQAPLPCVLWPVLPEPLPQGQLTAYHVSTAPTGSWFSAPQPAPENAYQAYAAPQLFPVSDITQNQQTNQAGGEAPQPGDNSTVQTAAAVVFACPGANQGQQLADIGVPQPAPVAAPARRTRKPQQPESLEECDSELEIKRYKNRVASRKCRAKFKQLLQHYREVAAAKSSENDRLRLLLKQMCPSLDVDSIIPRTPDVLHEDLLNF
GPR7 antagonist = antagonists of human GPR7 (neuropeptides B/W receptor 1) | GPR7-expressing cells, fluorescence antagonist assay | inhibition, % at 4.4 µM | actives 1.1% (n = 290,000) | AID 1861; in the data active means inhibition above about 16%, passing the limit was not always enough;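 further: cells stimulated with the agonist NPW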
Target sequence (P48145 whole entry, looked up): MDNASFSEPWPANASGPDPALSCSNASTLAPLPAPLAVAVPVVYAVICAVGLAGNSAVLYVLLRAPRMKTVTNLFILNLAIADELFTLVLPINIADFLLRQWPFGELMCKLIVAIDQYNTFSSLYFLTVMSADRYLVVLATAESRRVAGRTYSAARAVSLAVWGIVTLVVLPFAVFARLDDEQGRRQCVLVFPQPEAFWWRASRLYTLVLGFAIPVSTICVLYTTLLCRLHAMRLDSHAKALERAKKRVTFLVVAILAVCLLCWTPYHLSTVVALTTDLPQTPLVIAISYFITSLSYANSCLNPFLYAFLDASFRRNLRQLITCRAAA
NS3 helicase inh = blocks Hepatitis C virus NS3 helicase unwinding | NS3 helicase DNA unwinding, Cy5 molecular beacon fluorescence | inhibition, % at 10.9 µM | actives 0.56% (n = 290,000) | AID 1800;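 active means inhibition above the mean of all tested compounds plus 3 SD, set per campaign, cut at about 35% in these data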
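System: HCV NS3 helicase fragment; control set: DMSO and thioflavine S; technique: Cy5 fluorescence at 0 and 60 min, beacon hairpin quenching; reagent: beacon DNA duplex substrate plus ATP; replicates: singlicate; schedule: 1 h reaction at 25 °C, ATP-initiated; medium: MOPS buffer pH 6.5 with MgCl2, DTT, Tween20, BSA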
EBNA-1 inhibitor = blocks EBNA-1 binding to DNA | EBNA-1 DNA binding, fluorescence polarization | inhibition, % at 14.8 µM | actives 0.34% (n = 300,000) | AID 1950; in the data active means inhibition above about 28%
EBV gp42 inh = blocks Epstein-Barr virus glycoprotein 42 binding; actives 0.42% (n = 220,000); Fluorescence polarization binding assay, mP read-out; inhibition, % (tested at 21.74 µM); in the data active means inhibition above about 50%
HCV core dimer = HCV core protein dimerization inhibition; actives 0.33% (n = 300,000); TR-FRET GST/Flag-core106 dimerization, 1536-well; inhibition, % at 5 µM;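 active means inhibition above the mean of all tested compounds plus 3 SD, set per screening campaign, cut at about 45% in these data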
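System: GST/Flag-tagged HCV core106 proteins. Incubation: compound-protein-antibody incubation 4 h at 22.5 °C. Technique: HTRF with 340 nm excitation, 617/671 nm emission. Medium: KF-containing HEPES buffer, pH 7.45, DTT, CHAPS, BSA. Read-out: inhibition (%) from 671 over 617 nm ratio. Also added: Eu(K)-anti-GST 90 ng/mL plus XL665-anti-Flag 1 µg/mL.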
GPR7 antag conf = human GPR7 antagonism, confirmation assay; actives 52% (n = 2,400); inhibition, % at 4.4 µM; AID 1952; GPR7-expressing cells, calcium fluorescence antagonist mode; shares compounds with GPR7 antagonist; in the data active means inhibition above about 24%;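 further: stimulated with the GPR7 agonist NPW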
MCHR1 antagonist = counter-screen for GPR7 antagonists: antagonists of human MCHR1 | shares compounds with GPR7 antagonist | MCHR1-expressing cells, fluorescence antagonist assay | inhibition, % at 4.4 µM | actives 62% (n = 2,400) | AID 2148; in the data active means inhibition above about 22%
A number is an active result; 0 = inactive; - = no result given.

SMILES | ZTA counter | GPR7 antagonist | NS3 helicase inh | EBNA-1 inhibitor | EBV gp42 inh | HCV core dimer | GPR7 antag conf | MCHR1 antagonist
COC(C(=O)Nc1ccc(S(=O)(=O)Nc2ccc(F)cc2)cc1)c1ccccc1 (centres undefined) | 0 | 22 | 0 | 0 | 0 | 0 | 51 | 39
Cc1ccc(C2C3=C(NCCN=C3c3ccccc3)C(=O)N2c2ccccc2)cc1 (centres undefined) | 0 | - | 0 | 0 | 0 | 0 | - | 0
Cc1ncc(CN2CCCC(C(=O)Nc3ccc(-c4ccco4)cc3)C2)n1C (centres undefined) | 0 | 0 | 0 | 0 | - | 0 | - | -
COc1ccc(C(CNC(=O)COc2cc(C)c(Cl)c(C)c2)N2CCCCC2)cc1 (centres undefined) | 0 | 28 | 0 | 0 | - | 0 | 36 | 59
CC1CCCN(C(=O)c2ccc(OC3CCN(CCc4ccccc4)CC3)cc2)C1 (centres undefined) | 0 | 0 | 0 | 0 | - | 0 | - | -
O=C(NCc1cccnc1)c1ccc(COc2ccccc2Br)o1 | 0 | 0 | 0 | 0 | 0 | 0 | - | -
COC(=O)c1cc(S(=O)(=O)N2CCN(c3ccc(C(C)=O)cc3)CC2)cn1C | 0 | 24.6 | 0 | 0 | - | 0 | 0 | 41.4
CC(=O)c1ccc(S(=O)(=O)N2CCN(c3ccccc3F)CC2)cc1 | 0 | 25.4 | 0 | 0 | 0 | 0 | 25.2 | 23.3
COc1ccc(/C=C/c2nc3ccccc3n2Cc2ccc(OC)c(OC)c2)cc1 | 0 | 0 | 0 | 0 | 0 | 0 | - | -
O=C(Nc1ccc(C(=O)NCCCN2CCCCC2)cc1)C1=CSCCO1 | 0 | 0 | 0 | 0 | - | 0 | - | -
COc1ccc(NC(=S)N(Cc2ccc(C)cc2)Cc2ccccn2)cc1 | 0 | 25 | 0 | 0 | 0 | 0 | 0 | 0
O=C(NNC(=S)NC(=O)c1ccccc1)c1ccc([N+](=O)[O-])cc1 | 0 | 0 | 0 | 0 | - | 0 | - | -
Cc1nc2ccc(S(=O)(=O)Nc3ccccc3C)cc2s1 | 0 | 25.2 | 0 | 0 | 0 | 0 | 0 | 35.0
CCOc1ccccc1NCc1cc(=O)oc2cc(C)c(O)cc12 | - | 0 | 0 | - | - | - | - | -
CCOC(=O)Cc1csc(NC(=O)/C=C/c2ccc(OC)cc2)n1 | 0 | 0 | 0 | 0 | 0 | 0 | - | -
c1ccc(CCNc2ccnc3cc4ccccc4cc23)cc1 | - | 37.3 | 0 | - | 0 | - | 44.8 | 74.9
NC(=S)N/N=C\c1c2ccccc2cc2ccccc12 | 0 | 0 | 0 | 0 | 0 | 0 | - | -
CC(OC(=O)c1oc2ccccc2c1COc1ccccc1)C(N)=O (centres undefined) | 0 | 0 | 0 | 0 | 0 | 0 | - | -
O=C(/C=C/c1cccc([N+](=O)[O-])c1)N1CCN(c2ccccc2F)CC1 | 0 | 0 | 0 | 0 | 0 | 0 | - | -
O=C1OCC(c2ccccc2)=C1c1ccccc1 | 0 | 0 | 0 | 0 | - | 0 | - | -
CCC(=O)Nc1ccc(S(=O)(=O)N2CCN(c3ccc(F)cc3)CC2)cc1 | 0 | 0 | 0 | 0 | 0 | 0 | - | -
COc1ccc(CCNC(=O)N[C@@H](Cc2ccccc2)C(=O)O)cc1 | 0 | 0 | 0 | 0 | - | 0 | - | -
C=C1/C(=C\C=C2/CCC[C@]3(C)[C@@H]([C@H](C)/C=C/[C@@H](O)C4CC4)CC[C@@H]23)C[C@@H](O)C[C@@H]1O | 0 | - | - | 0 | - | 0 | - | -
CO/N=C/Cc1c([N+](=O)[O-])c(C)nn1C | 0 | 27.7 | 0 | 0 | 0 | 0 | 0 | 0
Cc1ccc(C2N(c3ccccc3)C(=S)N3CCCN23)cc1 (centres undefined) | 0 | 24.4 | 0 | 0 | 0 | 0 | 0 | 0
SMILES | ZTA counter | GPR7 antagonist | NS3 helicase inh | EBNA-1 inhibitor | EBV gp42 inh | HCV core dimer | GPR7 antag conf | MCHR1 antagonist
CCOc1ccc(S(=O)(=O)Nc2cc(OC)ccc2OC)cc1 | 0 | 23 | 0 | 0 | 0 | 0 | 0 | 34
Cc1sc(NC(=O)c2ccco2)c(C(c2cccnc2)N2CCN(CCO)CC2)c1C (centres undefined) | 0 | 0 | 0 | 0 | 0 | 0 | - | -
Cc1nc2c(-c3ccc(F)cc3)c(C)nn2c(C)c1CCC(=O)N1CCN(c2ccc(F)cc2)CC1 | 0 | 0 | 0 | 0 | 0 | 0 | - | -
CS(=O)(=O)N(CC(=O)Nc1ccc(F)c(F)c1)c1cccc([N+](=O)[O-])c1 | 0 | 32 | 0 | 0 | 0 | 0 | 0 | 0
OCCN1CCN(CC(O)COc2ccc(C34CC5CC(CC(C5)C3)C4)cc2)CC1 (centres undefined) | 0 | 40 | 0 | 0 | 0 | 0 | 35 | 51
O=C(Nc1cccnc1)c1ccc(COc2ccccc2Br)o1 | 0 | 69 | 0 | 0 | 0 | 0 | 33 | 54
O=C(CCOc1ccccc1)Nc1ccnn1C1CCN(Cc2ccc(CO)o2)CC1 | 0 | 0 | 0 | 0 | - | 0 | - | -
Cc1ccc(N(CC(O)Cn2c3ccccc3c3ccccc32)S(C)(=O)=O)cc1 (centres undefined) | 0 | 24.3 | 0 | 0 | 0 | 0 | 29.6 | 44.5
CCOc1ccc(N(CC(=O)N/N=C/c2ccc(OC(C)C)cc2)S(C)(=O)=O)cc1 | 0 | 0 | 0 | 0 | 0 | 0 | - | -
CCN(CCO)c1ncnc2c1sc1nc(C(C)C)c3c(c12)CC(C)(C)OC3 | 0 | 0 | 0 | 0 | 0 | 0 | - | -
C/C(=N\NC(=O)c1ccccc1)c1ccc(N2CCOCC2)cc1 | 0 | 0 | 0 | 0 | 0 | 0 | - | -
CCc1ccccc1NC(=O)COc1ccc(C(=S)N2CCCC2)cc1 | 0 | 23 | 0 | 0 | 0 | 0 | 0 | 0
O=c1c2ccccc2nc(SCc2cc([N+](=O)[O-])cc3c2OCOC3)n1-c1ccccc1 | 0 | 0 | 0 | 0 | 0 | 0 | - | -
CCCCCCCCCCOC(=O)Cn1c(COc2ccccc2C)[n+](C)c2ccccc21 | 0 | 28 | 0 | 0 | - | 0 | 83 | 88
N#Cc1c(NC(=O)C2CC(Cl)=CCC2C(=O)O)sc2c1CCCC2 (centres undefined) | 0 | 0 | 0 | 0 | 0 | 0 | - | -
NCC1CCC(C(=O)Oc2ccc(CCC(=O)O)cc2)CC1 (centres undefined) | 0 | - | - | 0 | - | 0 | - | -
O=C(N/N=C/c1cc2ccccc2[nH]1)c1ccccc1Cl | 0 | 0 | 0 | 0 | 0 | 0 | - | -
COC(=O)C(NC(=O)c1ccccc1Cl)(Nc1ncc(S(=O)(=O)c2ccc([N+](=O)[O-])cc2)s1)C(F)(F)F (centres undefined) | 0 | 34 | 0 | 0 | 0 | 0 | 56 | 43
CCn1cc(C(=O)N2CCN(c3ccc(OC)cc3)CC2)c2cc(OC)c(OC)cc2c1=O | 0 | 39 | 0 | 0 | 0 | 0 | 0 | 0
COc1ccc(N(CC(=O)N2CCCC2)S(=O)(=O)c2ccc(NC(C)=O)cc2)cc1 | 0 | 0 | 0 | 0 | - | 0 | - | -
COc1ccc(/C=C/C2=CCN(Cc3ccc(OC)cc3)CC2)cc1 | 0 | 0 | 0 | 0 | 0 | 0 | - | -
Cn1c(N)c(C(=O)COC(=O)CC(NC(=O)c2ccccc2Cl)c2ccccc2)c(=O)n(C)c1=O (centres undefined) | 0 | 0 | 0 | 0 | 0 | 0 | - | -
Cc1ccc(OCC(O)Cn2c(=N)n(CCN3CCOCC3)c3ccccc32)cc1 (centres undefined) | 0 | 0 | 0 | 0 | 0 | 0 | - | -
C(=N/n1c2ccccc2c2ccccc21)/c1ccco1 | 0 | 26.3 | 0 | 0 | 0 | 0 | 0 | 0
CC(=O)Nc1ccc(S(=O)(=O)N2CCN(c3nc4ccccc4n3CC(C)C)CC2)cc1 | - | 27.4 | 0 | - | - | - | 0 | 0
